Compounds with a hit are over-represented: about 2.6% of the library has one in this group of screens.
INS-1E GSIS act: GLuc luminescence reporter in INS-1E cells, primary screen for activators of glucose-dependent secretion of insulin; INS-1E GLuc reporter insulin secretion, 2-3 h; activation, % at 16.6 µM; 370,000 compounds, 0.61% hits; AID 743287;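 active means lowest replicate activation of at least 40%, so every replicate reaches that level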;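 further: 0% = median of neutral control wells and 100% = median of IBMX positive control wells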
MLL AF4-AF9 inh: MLL-AF4/AF9 protein interaction inhibition; AlphaScreen, biotin-AF4 peptide binding to FLAG-AF9; inhibition, % at 10 µM; 350,000 compounds, 0.47% hits;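 active means every replicate reaching a set inhibition limit, whatever the replicate mean, cut at about 25% in these data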;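 further: 0% = plate neutral control median and 100% = total signal loss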
RAD54 branch: RAD54 (human) branch migration inhibition. Q92698. RAD54 Holliday junction branch migration, FAM/BHQ fluorescence. inhibition, % at 10.4 µM. 360,000 compounds, 0.14% hits. AID 602329;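 active means mean normalized replicate activity at least 40 and at least half of replicates scoring 40 or more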;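 further: 0% = median of neutral control wells and 100% = median of positive control wells; inhibitors cause a drop in the FAM fluorescence signal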
E-selectin induc: E-selectin induction on HUVECs; P16581; HUVEC E-selectin immunofluorescence imaging; normalized: neutral wells 0, TNF-alpha wells 100; activation, % at 7.58 µM; 260,000 compounds, 0.37% hits; AID 686992;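 active means mean E-selectin-positive cell signal at least 10% of the positive control, reached in at least 60% of replicates, without over 20% cell loss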
Target sequence (P16581 whole entry, looked up): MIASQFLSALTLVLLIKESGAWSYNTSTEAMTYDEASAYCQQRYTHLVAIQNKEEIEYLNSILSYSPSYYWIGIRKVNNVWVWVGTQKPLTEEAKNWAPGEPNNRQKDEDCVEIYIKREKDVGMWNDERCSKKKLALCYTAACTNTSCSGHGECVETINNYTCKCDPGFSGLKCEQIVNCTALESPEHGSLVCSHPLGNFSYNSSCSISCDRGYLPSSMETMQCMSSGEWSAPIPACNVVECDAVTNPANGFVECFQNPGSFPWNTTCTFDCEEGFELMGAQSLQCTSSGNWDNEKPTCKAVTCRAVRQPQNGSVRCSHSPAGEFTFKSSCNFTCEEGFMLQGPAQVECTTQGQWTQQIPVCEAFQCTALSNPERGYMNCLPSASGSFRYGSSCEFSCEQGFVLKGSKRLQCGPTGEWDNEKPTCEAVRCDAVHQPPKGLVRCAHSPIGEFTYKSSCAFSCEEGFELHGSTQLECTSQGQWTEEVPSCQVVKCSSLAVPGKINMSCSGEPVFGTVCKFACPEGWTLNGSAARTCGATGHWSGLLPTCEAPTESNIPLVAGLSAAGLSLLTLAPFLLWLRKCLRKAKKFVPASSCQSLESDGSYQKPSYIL
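Assay system: HUVEC, human umbilical vein endothelial cells / Amount: 3,000 HUVEC/well / Controls: TNF-alpha positive control, DMSO neutral control / Compound dosing: single concentration / Medium: EGM-2 over gelatin coat / Evaluation: percent E-selectin-positive cells / Signal: immunofluorescence imaging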
rRNA inh HTS: selective bacterial rRNA inhibition in E. coli | GFP signal change (wild-type ribosome), % (test concentration not listed) | 350,000 compounds, 1.6% hits | AID 720706 | E. coli WT GFP vs humanized-ribosome RFP mutants, fluorescence, 24 h; stronger effect = lower value; DMSO median 0, no signal -100;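 active means significant combined selectivity score with lowered wild-type GFP, culture density cut under 30%, mutant RFP and density less affected; inactive means any of these conditions unmet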
RAD52 inh: blocks human RAD52 DNA annealing | recombinant RAD52 DNA annealing, FRET fluorescence | P43351 | inhibition, % at 18.7 µM | 360,000 compounds, 0.46% hits;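 active means every replicate showing at least 50% inhibition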
Numbers without * were called inactive; . = no result shown.

SMILES	INS-1E GSIS act	MLL AF4-AF9 inh	RAD54 branch	E-selectin induc	rRNA inh HTS	RAD52 inh
Oc1cccc(Oc2ncc(C(F)(F)F)cc2Cl)c1	1.7	1.4	.	131.6*	-13.5	-12.1
O=C(NN=C1CCCC1)c1cc(-c2ccccc2)n[nH]1	48.1*	.	.	-0.1	.	.
COc1cc(C2c3sc(=O)[nH]c3SC3C4CCC(C4)C23)ccc1O (stereo unspecified)	-6.6	7.0	-1.9	.	-31.9*	-19.3
CCOc1ccc(OCCSc2ccc(S(=O)(=O)N3CCN(C)CC3)cn2)cc1	-38.7	27.0*	2.0	-0.9	-57.1	-4.9
C[C@H](CO)N1C[C@H](C)[C@H](CN(C)Cc2ccc(F)cc2)Oc2ncc(-c3ccc(F)cc3)cc2C1=O	-22.2	.	.	0.1	1.9	.
O=C(Nc1cccc([N+](=O)[O-])c1)N1CCCCCC1	63.0*	-0.6	3.8	.	-6.2	-5.5
O=C(C[C@H]1C[C@H]2c3cc(NS(=O)(=O)c4ccccc4)ccc3O[C@H]2[C@H](CO)O1)N1CCCCC1	-16.9	-1.4	-1.8	0.1	-4.7	-7.7
COc1ccccc1-c1ccc2c(c1)O[C@@H](CN(C)C(=O)c1ccccc1)[C@@H](C)CN([C@@H](C)CO)S2(=O)=O	-22.8	1.3	-9.6	-0.1	-6.8	7.5
COc1ccc(OC)c(-c2nnc3n2N=C(c2ccc(OC(F)F)c(OCC4CC4)c2)CS3)c1	-0.7	6.1	1.7	1.8	-9.0	-5.5
Nc1ccc2c(c1)C(=O)c1cc(N)c(Cl)cc1-2	.	9.9	-2.4	-0.1	-18.6*	-5.5
CC(C)NC(=O)N(C)C[C@@H]1Oc2c(NC(=O)C3CCOCC3)cccc2C(=O)N([C@H](C)CO)C[C@@H]1C	10.5	-0.5	-10.3	-0.3	1.3	6.5
Cc1ccc(S(=O)(=O)N2CCN(C(=O)COC(=O)c3ncc(Cl)c(Cl)c3Cl)CC2)c(C)c1	-8.4	1.0	5.9	.	-22.8*	2.5
CCC(=O)NC(c1ccccc1)c1c(O)ccc2ccccc12 (stereo unspecified)	-35.9	-2.2	-7.8	0.0	-32.5*	-7.8
COc1cc(C)ccc1OCc1cc(C(=O)N2CCC(c3ccc(F)cc3)C2)no1 (stereo unspecified)	-1.6	2.9	3.7	.	-14.4*	-106.1
O=C(C[C@@H]1C[C@H]2c3cc(NC(=O)Nc4ccc(F)cc4)ccc3O[C@H]2[C@@H](CO)O1)NC1CCCC1	6.3	0.1	-1.1	0.1	-3.7	-2.3
COC(=O)CSc1nc2ccccc2nc1SCC(=O)OC	66.9*	.	11.6	.	.	.
N=C1C(c2nc3ccccc3s2)=C(O)CN1NC(=O)c1ccco1	-10.6	-1.2	-8.0	32.8*	14.3	-14.8
O=C(CSc1ncccn1)N1CCN(S(=O)(=O)c2ccccc2)CC1	50.7*	-21.5	0.4	0.0	8.9	-9.0
O=C(c1ccccc1)c1ccc2ccccc2n1	50.3*	.	8.1	.	.	.
CC(=O)c1sc(NC(=O)c2ccccc2)nc1-c1ccccc1	0.3	-0.2	.	2.2	-20.2*	-11.5
C[C@H](CO)N1C[C@H](C)[C@H](CN(C)Cc2ccncc2)Oc2ccc(NS(=O)(=O)c3ccccc3)cc2CC1=O	-11.1	-3.2	-0.9	0.1	-0.2	-0.3
CC(C)NC(=S)N/N=C/c1c[nH]c2ccccc12	-0.8	.	.	.	.	.
CN(C)c1ccc(C=C2C=Cc3ccccc32)cc1	.	3.5	-0.4	.	3.0	-31.9
COc1ccc(CNC(=O)c2cc(C3CC3)nc3c2cnn3C(C)C)cc1	-6.9	32.3*	6.2	.	-7.6	-14.1
O=C(NC1Cc2ccccc2C1)[C@H]1[C@H](CO)[C@H]2Cn3c(cccc3=O)[C@H]2N1C(=O)c1ccccn1	9.8	-1.5	4.2	-0.3	4.4	-12.9
SMILES	INS-1E GSIS act	MLL AF4-AF9 inh	RAD54 branch	E-selectin induc	rRNA inh HTS	RAD52 inh
CC(C)OP(=O)(c1ccc(N(C)C)cc1)C(Nc1ccccc1)c1ccccc1 (stereo unspecified)	-18.9	8.1	.	.	-27.4*	-10.1
O=C(Cc1ccccc1)N1CC2(C1)[C@H](c1ccccc1)[C@@H](CO)N2S(=O)(=O)Cc1ccccc1	-1.7	-15.1	.	-0.4	-9.0	-162.8
CCNC(=O)[C@H]1[C@H](CO)[C@H]2Cn3c(ccc(-c4ccc(F)cc4)c3=O)[C@H]2N1C	19.0	.	.	.	1.4	.
O=[N+]([O-])c1ccc(CC(Cl)c2ccccn2)cc1 (stereo unspecified)	-1.1	0.4	-3.0	-0.3	-23.6*	-6.5
COc1ccccc1CNC(=O)C[C@@H]1C[C@H]2c3cc(NC(=O)Nc4ccccc4F)ccc3O[C@H]2[C@@H](CO)O1	-0.3	1.7	1.8	0.0	-4.2	3.5
CCC(=O)N1CC2(C1)CN(Cc1ccccc1Cl)[C@@H](CO)c1c2c2ccc(OC)cc2n1C	5.6	1.1	.	-0.4	-2.6	-33.7
Cc1ccc(S(=O)(=O)Nc2ccc3c(c2)C(=O)N([C@@H](C)CO)C[C@H](C)[C@H](CN(C)C(=O)Nc2ccccc2)OCCCC[C@@H](C)O3)cc1	-16.0	-0.7	-7.5	-0.3	-0.2	-27.7
C[C@@H]1CCCCO[C@@H](CN(C)C(=O)c2ccccc2)[C@@H](C)CN([C@@H](C)CO)C(=O)c2cc(NC(=O)Cc3ccccc3)ccc2O1	-9.7	-3.0	0.4	0.0	1.2	1.9
COc1ccc(/C=C/C(=O)Nc2ccccc2)cc1S(=O)(=O)N1CCOCC1	2.6	11.6	.	5.3	-17.7*	5.3
C[C@H]1CCCCO[C@@H](CN(C)Cc2ccncc2)[C@@H](C)CN([C@@H](C)CO)C(=O)c2cc(NS(=O)(=O)c3ccc(F)cc3)ccc2O1	-19.1	0.3	-4.1	-0.2	-2.1	-4.7
COCCOC(=O)N1C(=O)[C@@]2(c3cc(C#Cc4ccc(OC)cc4)ccc31)[C@H](c1ccc(OCCO)cc1)N1[C@H](c3ccccc3)[C@H](c3ccccc3)OC(=O)[C@H]1[C@@H]2C(=O)N1CCN(c2ncccn2)CC1	.	-3.0	4.1	.	.	-2.3
O=C(Nc1ccc(F)cc1)N1CCCCN2[C@H](CO)[C@H](c3ccc(-c4ccccc4F)cc3)[C@H]2C1	.	10.8	6.0	.	.	59.9*
O=C(CN1CCN(C(c2ccccc2)c2ccccc2)CC1)N1CCN(c2ccccc2)CC1	-17.6	.	3.2	0.1	-38.3*	-36.3
Cc1cc(C)nc(NC(=O)c2ccc(Cl)cc2Cl)n1	68.1*	-6.3	-8.1	.	9.1	-16.6
C[C@H](CO)N1C[C@H](C)[C@@H](CN(C)C(=O)Nc2ccc(F)cc2)OCCCC[C@H](C)Oc2ccc(NC(=O)Nc3cccc4ccccc34)cc2C1=O	25.5	-2.1	-3.2	0.3	3.8	18.1

Screening data as filed in PubChem BioAssay.
